Test results as given in ChEMBL document CHEMBL1764990, “Caffeic acid phenethyl ester inhibits PDGF-induced proliferation of vascular smooth muscle cells via activation of p38 MAPK, HIF-1α, and heme oxygenase-1” (J Nat Prod, 2011).
Activity calls are given as the source filed them. No cut-off for these calls is given here.

How the values were obtained:
VSMC [1] = assay: Induction of HO-1 protein expression in Nrf2-deficient PDGF-stimulated rat VSMC; format: functional
VSMC [2] = assay: Inhibition of rat VSMC proliferation at 5 uM; format: functional
VSMC [3] = assay: Accumulation of HIF-1alpha in PDGF-stimulated rat VSMC at 5 uM after 4 hrs by immunoblot analysis; format: functional
Outline: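 Primary aortic smooth muscle cells from male Sprague-Dawley rats, made quiescent in serum-free DMEM for 24 h. Pretreated with compound or vehicle, then stimulated with PDGF. After 4 h, total cell lysates were immunoblotted for HIF-1α, with actin as loading control.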

VSMC [4] = assay: Inhibition of AKT phosphorylation in PDGF-stimulated rat VSMC at 5 uM treated for 30 mins before 10 mins of cell stimulation by Western blot analysis; format: cell-based
Outline: (§1)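 Quiescent rat aortic VSMCs (serum-free DMEM 24 h) pretreated 30 min with vehicle or 5 μM compound, then stimulated with PDGF (20 ng/mL) for 10 min. Total lysates analysed by Western blot for phospho-AKT, ERK, JNK, STAT3 and p38, with tubulin or actin.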

VSMC [5] = assay: Decrease in intracellular ROS level in PDGF-stimulated rat VSMC at 5 uM pretreated with compound for 30 mins measured after upto 23 hrs of post stimulation using H2DCF by flow cytometric analysis; format: functional, cell-based
Outline: (§2)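 Quiescent rat aortic VSMCs pretreated 30 min with 5 μM compound or vehicle, then stimulated with PDGF (20 ng/mL). At set times up to 23 h, total intracellular ROS measured by flow cytometry of oxidized H2DCF (H2DCFDA probe). n = 3, ANOVA.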

VSMC [6] = assay: Antiproliferative activity against PDGF-stimulated rat VSMC transfected with HO-1 siRNA assessed as growth arrest after 24 hrs by immunoblot analysis; format: functional; conditions: in the assay text read “by cell counting” for “by immunoblot analysis”
Outline: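 Rat aortic VSMCs transfected with scrambled or HO-1-specific siRNA, then starved, treated with compound and stimulated with PDGF. Cells were counted after 24 h. HO-1 knockdown was checked by immunoblot. n = 3, Student's t-test.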

VSMC [7] = assay: Inhibition of PDGF-stimulated rat VSMC proliferation after 24 hrs; format: functional
Outline: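 Quiescent rat aortic VSMCs treated with compound (1–10 μM) or vehicle, then stimulated with PDGF (20 ng/mL) for 24 h. Cells were counted; the increase in cell number in vehicle-treated cells was set to 100%.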

Rattus norvegicus [8] = organism: Rattus norvegicus; assay: Inhibition of TNFalpha-induced NF-kappaB binding activity in rat VSMC at 5 uM pretreated for 30 mins before 45 mins of TNFalpha stimulation by gel shift assay
Outline: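 Rat aortic VSMCs in six-well plates preincubated 30 min with vehicle or compound, then treated with TNF-α (10 ng/mL). NF-κB DNA binding in nuclear extracts measured by electrophoretic mobility shift assay.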

Rattus norvegicus [9] = organism: Rattus norvegicus; assay: Effect on p38 MAPK activation in PDGF-stimulated rat VSMC assessed as phosphorylation at 5 uM treated for 30 mins followed by stimulated with PDGF for 60 mins by immunoblot analysis
Outline: (§3)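 Quiescent rat aortic VSMCs pretreated 30 min with vehicle or 5 μM compound, then stimulated with PDGF for 10 or 60 min. Total lysates immunoblotted for phospho-p38 and total p38. Three independent experiments.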

VSMC [10] = assay: Inhibition of PDGF-induced DNA synthesis in rat VSMC assessed as [3H]thymidine incorporation into DNA at 5 uM treated for 30 mins before 24 hrs of PDGF challenge; format: functional
Outline: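 Quiescent rat aortic VSMCs (starved 48 h) pretreated 30 min with 5 μM compound, then stimulated with PDGF-BB (20 ng/mL). Methyl-3H-thymidine (2 μCi/mL) pulse for the last 6 h of 24 h. TCA-insoluble radioactivity measured after NaOH solubilisation.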

VSMC [11] = assay: Inhibition of p38 phosphorylation in PDGF-stimulated rat VSMC at 5 uM treated for 30 mins before 10 mins of cell stimulation by Western blot analysis; format: cell-based; outline: as §1
[12] = biological target: Mitogen-activated protein kinase 8 (Rattus norvegicus) (UniProt P49185); assay: Inhibition of JNK1/2 phosphorylation in PDGF-stimulated rat VSMC at 5 uM treated for 30 mins before 10 mins of cell stimulation by Western blot analysis; format: cell-based; outline: as §1
[13] = biological target: Signal transducer and activator of transcription 3 (Rattus norvegicus) (UniProt P52631); assay: Inhibition of STAT3 phosphorylation in PDGF-stimulated rat VSMC at 5 uM treated for 30 mins before 10 mins of cell stimulation by Western blot analysis; outline: as §1
Rattus norvegicus [14] = organism: Rattus norvegicus; assay: Effect on p38 MAPK activation in PDGF-stimulated rat VSMC assessed as phosphorylation at 5 uM treated for 30 mins followed by stimulated with PDGF for 10 mins by immunoblot analysis; outline: as §3
[15] = Cell cycle arrest in PDGF-induced rat VSMC assessed as accumulation at G0/G1 phase at 5 uM treated for 30 mins followed by induced with PDGF for 28 hrs by propidium iodide staining by flow cytometry; format: functional, cell-based
Outline: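 Quiescent rat aortic VSMCs pretreated 30 min with 5 μM compound, then stimulated with PDGF (20 ng/mL) for 28 h. Nuclei stained with propidium iodide; cell-cycle distribution by flow cytometry. n = 3.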

VSMC [16] = assay: Induction of HO-1 protein expression in rat VSMC at 5 uM measured after 16 hrs in presence of 10 to 100 uM of HIF-1alpha inhibitor […] treated for 15 mins by immunoblot analysis; format: functional
Outline: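 Rat aortic VSMCs pretreated 15 min with the HIF-1α inhibitor YC-1 at graded levels (up to 100 μM), then given 5 μM compound or vehicle for 16 h. HO-1 read by immunoblot.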

VSMC [17] = assay: Inhibition of tubulin phosphorylation in PDGF-stimulated rat VSMC at 5 uM treated for 30 mins before 10 mins of cell stimulation by Western blot analysis; format: cell-based
[18] = Cytotoxicity against rat VSMC assessed as morphological changes at >25 uM after 48 hrs by trypan blue exclusion assay
Outline: (§4)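 Cultured rat aortic VSMCs exposed to compound for 48 h. Viability by trypan blue exclusion, with cell morphology and detachment also noted.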

VSMC [19] = assay: Antiproliferative activity against PDGF-stimulated rat VSMC assessed as inhibition of DNA synthesis at 5 uM after 24 hrs by [3H]-thymidine incorporation assay in presence of p38 kinase inhibitor SB203580; format: functional
Outline: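 Rat aortic VSMCs starved 48 h. Treated with compound (5 μM), p38 inhibitor SB203580 (10 μM) and PDGF-BB (20 ng/mL) as indicated. Pulse-labelled with methyl-3H-thymidine (2 μCi/mL) for the final 6 h of 24 h. TCA-precipitated material was dissolved in 0.4 M NaOH and counted. n = 3, Student's t-test.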

VSMC [20] = assay: Increase in HO-1 protein expression in rat VSMC at 5 uM after 16 hrs by immunoblot analysis; format: functional
Outline: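 Rat aortic VSMCs treated 16 h with vehicle, compound (5 μM) or cobalt protoporphyrin (10 μM). Total lysates immunoblotted for HO-1 and actin. Three independent experiments.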

VSMC [21] = assay: Inhibition of PDGF-stimulated rat VSMC proliferation; format: functional
Rattus norvegicus [22] = organism: Rattus norvegicus; assay: Inhibition of NF-kappaB activation in rat VSMC at 5 uM
VSMC [23] = assay: Decrease in basal ROS level in PDGF-stimulated rat VSMC at 5 uM pretreated with compound for 30 mins measured after upto 23 hrs of post stimulation using H2DCF by flow cytometric analysis; format: functional; outline: as §2
VSMC [24] = assay: Induction of cell cycle arrest in rat VSMC at G1 phase assessed as inhibition of retinoblastoma protein phosphorylation treated for 30 mins before 12 hrs of PDGF challenge by Western blot analysis; format: functional, cell-based
[25] = biological target: Mitogen-activated protein kinase 1 and 3 (ERK2 and ERK1) (Rattus norvegicus) (UniProt P63086+P21708); assay: Inhibition of ERK1/2 phosphorylation in PDGF-stimulated rat VSMC at 5 uM treated for 30 mins before 10 mins of cell stimulation by Western blot analysis; outline: as §1
[26] = Cytotoxicity against rat VSMC assessed as detachment of the cells at >25 uM after 48 hrs by trypan blue exclusion assay; format: cell-based; outline: as §4
[27] = Cytotoxicity against rat VSMC assessed as cell viability at >25 uM after 48 hrs by trypan blue exclusion assay; format: cell-based; conditions: VSMC (vascular smooth muscle cells), read-out: Activity; outline: as §4

Sequence of Mitogen-activated protein kinase 8 (Rattus norvegicus) (P49185 whole entry): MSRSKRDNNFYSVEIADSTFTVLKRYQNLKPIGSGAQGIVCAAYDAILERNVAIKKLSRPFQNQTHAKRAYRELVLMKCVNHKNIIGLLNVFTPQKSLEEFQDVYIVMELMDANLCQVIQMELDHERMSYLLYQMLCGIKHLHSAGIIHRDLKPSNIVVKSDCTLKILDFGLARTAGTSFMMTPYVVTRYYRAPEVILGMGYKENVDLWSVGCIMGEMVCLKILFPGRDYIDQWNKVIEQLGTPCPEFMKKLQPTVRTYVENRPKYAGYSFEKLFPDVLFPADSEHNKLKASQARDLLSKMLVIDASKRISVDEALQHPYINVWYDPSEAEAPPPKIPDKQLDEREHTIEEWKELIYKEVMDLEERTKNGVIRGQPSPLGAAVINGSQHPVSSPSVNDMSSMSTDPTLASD
Sequence of Mitogen-activated protein kinase 1 and 3 (ERK2 and ERK1) (Rattus norvegicus) (P21708 whole entry, looked up): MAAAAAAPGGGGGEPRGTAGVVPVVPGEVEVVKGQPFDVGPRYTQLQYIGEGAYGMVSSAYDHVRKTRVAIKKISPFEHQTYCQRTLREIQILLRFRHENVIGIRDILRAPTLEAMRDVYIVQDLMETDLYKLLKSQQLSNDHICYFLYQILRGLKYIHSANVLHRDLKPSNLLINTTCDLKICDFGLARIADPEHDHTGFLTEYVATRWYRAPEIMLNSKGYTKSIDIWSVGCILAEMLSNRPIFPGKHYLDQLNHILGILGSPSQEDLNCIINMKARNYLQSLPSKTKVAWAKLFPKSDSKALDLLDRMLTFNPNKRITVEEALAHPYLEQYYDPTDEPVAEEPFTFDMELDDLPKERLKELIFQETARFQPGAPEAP
Sequence of Mitogen-activated protein kinase 1 and 3 (ERK2 and ERK1) (Rattus norvegicus) (P63086 whole entry, looked up): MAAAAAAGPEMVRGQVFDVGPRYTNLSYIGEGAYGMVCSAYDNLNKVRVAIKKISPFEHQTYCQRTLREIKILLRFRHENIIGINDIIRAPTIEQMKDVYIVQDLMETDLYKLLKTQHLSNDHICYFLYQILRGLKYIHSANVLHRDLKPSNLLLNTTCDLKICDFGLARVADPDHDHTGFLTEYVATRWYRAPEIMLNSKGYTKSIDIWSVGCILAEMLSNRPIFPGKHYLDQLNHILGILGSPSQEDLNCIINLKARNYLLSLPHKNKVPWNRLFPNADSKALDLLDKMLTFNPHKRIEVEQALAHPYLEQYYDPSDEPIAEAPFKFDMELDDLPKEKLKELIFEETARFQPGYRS
Sequence of Signal transducer and activator of transcription 3 (Rattus norvegicus) (P52631 whole entry): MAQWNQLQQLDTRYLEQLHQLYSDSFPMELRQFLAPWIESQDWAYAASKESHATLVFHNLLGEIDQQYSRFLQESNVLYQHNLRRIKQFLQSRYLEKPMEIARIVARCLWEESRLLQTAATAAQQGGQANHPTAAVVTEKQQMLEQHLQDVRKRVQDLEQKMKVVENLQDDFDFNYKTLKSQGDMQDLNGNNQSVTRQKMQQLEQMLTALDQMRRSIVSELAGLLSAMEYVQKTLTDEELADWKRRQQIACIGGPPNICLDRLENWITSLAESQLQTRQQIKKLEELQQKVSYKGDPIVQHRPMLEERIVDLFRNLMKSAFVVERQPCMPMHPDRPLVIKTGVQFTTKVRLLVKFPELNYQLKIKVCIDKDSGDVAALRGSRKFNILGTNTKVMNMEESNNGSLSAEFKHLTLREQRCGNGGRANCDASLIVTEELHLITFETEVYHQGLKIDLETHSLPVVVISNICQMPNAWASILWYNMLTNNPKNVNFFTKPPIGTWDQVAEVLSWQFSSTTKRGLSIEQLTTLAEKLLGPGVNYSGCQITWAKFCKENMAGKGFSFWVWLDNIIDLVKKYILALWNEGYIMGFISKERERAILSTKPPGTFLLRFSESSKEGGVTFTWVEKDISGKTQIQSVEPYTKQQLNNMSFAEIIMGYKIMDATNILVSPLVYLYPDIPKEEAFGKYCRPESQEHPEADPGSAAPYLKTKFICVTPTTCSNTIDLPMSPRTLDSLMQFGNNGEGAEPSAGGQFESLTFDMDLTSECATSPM

Activity (Rattus norvegicus [8]): inactive
Activity (Rattus norvegicus [9]): Active
Activity [12]: inactive
Activity [13]: inactive
Activity (Rattus norvegicus [14]): Active
Activity (Rattus norvegicus [22]): inactive
Activity [25]: inactive
Structure (SMILES): O=C(/C=C/c1ccc(O)c(O)c1)OCCc1ccccc1 [CAFFEIC ACID PHENETHYL ESTER]
Activity (VSMC [1]): Active
Activity (VSMC [2]): Active
Activity (VSMC [3]): Active
Activity (VSMC [4]): inactive
Activity (VSMC [5]): Active
growth inhibition (GI) (VSMC [6]): inactive
inhibition (VSMC [7]): Dose-dependent effect
Activity (VSMC [10]): Active
Activity (VSMC [11]): inactive
Activity [15]: Active
Activity (VSMC [16]): inactive
Activity (VSMC [17]): inactive
Activity [18]: Toxic
inhibition (VSMC [19]): inactive
Activity (VSMC [20]): Active
inhibition (VSMC [21]): Dose-dependent effect
Activity (VSMC [23]): Active
inhibition (VSMC [24]): Active
Activity [26]: Toxic
viability at 48 h [27]: 65%
